{"data": "Measured values from different studies", "target": "Dual specificity protein kinase CLK2 (CLK2, Homo sapiens, UniProt P49760)", "note": "Lines come from different studies, so protocols differ."}
{"Structure (SMILES)": "CO[C@@H]1[C@H](N(C)C(=O)c2ccccc2)C[C@H]2O[C@]1(C)n1c3ccccc3c3c4c(c5c6ccccc6n2c5c31)C(=O)NC4", "effect on": "enzyme activity", "mode": "inhibitor", "concentration": "1 µM", "endpoint": "inhibition", "value": "54%"}
{"Structure (SMILES)": "C1=C/COCc2cc(ccc2OCCN2CCCC2)Nc2nccc(n2)-c2cccc(c2)COC/1", "effect on": "binding", "concentration": "0.1 µM", "endpoint": "remaining binding", "value": "47%"}
{"Structure (SMILES)": "C[C@H]1CC[C@H](n2c3cnccc3c3cnc(Nc4ccc5c(n4)CCN(C(=O)CO)C5)nc32)CC1", "effect on": "cell-free assay", "concentration": "1 µM", "endpoint": "remaining signal", "value": "1%"}
{"Structure (SMILES)": "CC(C)S(=O)(=O)c1ccc2nccc(Nc3ccc4sc(C5CCCC5)nc4c3)c2c1", "effect on": "enzyme activity", "mode": "inhibitor", "concentration": "1 µM", "endpoint": "activity vs control", "value": "105%"}
{"Structure (SMILES)": "Cc1ccc(NC(=O)c2ccnc(C(F)(F)F)c2)cc1-c1cc(OCCO)nc(N2CCOCC2)c1", "effect on": "binding", "concentration": "1 µM", "endpoint": "remaining binding", "value": "100%"}
{"Structure (SMILES)": "C#Cc1cc(-c2cc(Nc3nc(N[C@@H](C)c4ccc(F)cn4)ncc3Cl)n[nH]2)ccc1C=O", "effect on": "enzyme activity", "mode": "inhibitor", "concentration": "0.2 µM", "endpoint": "inhibition", "value": "47.4%"}
{"Structure (SMILES)": "CCCCC(=O)Nc1ccc(-c2ccc3ncn(CCC)c(=O)c3c2)cn1", "effect on": "binding", "technique": "competition with immobilised ligand", "concentration": "0.5 µM", "endpoint": "remaining binding", "value": "100%"}
{"Structure (SMILES)": "Cc1cc(O)c(-c2ccc([C@@H](C)CN(C)C)cc2)c2c1[nH]c(=O)c1sccc12", "effect on": "enzyme activity", "mode": "inhibitor", "concentration": "0.1 µM", "endpoint": "inhibition", "value": "8.32%"}
{"Structure (SMILES)": "C=CC(=O)N1CCC[C@@H](n2nc(-c3ccc(Oc4ccccc4)cc3)c3c(N)ncnc32)C1", "effect on": "enzyme activity", "mode": "inhibitor", "concentration": "1 µM", "endpoint": "inhibition", "value": "2%"}
